High-throughput results: PubChem BioAssay, The Scripps Research Institute Molecular Screening Center
ABHD4 inh – ABHD4 inhibitors, primary screen, biochemical, fluorescence polarization, mouse | (Lyso)-N-acylphosphatidylethanolamine lipase (Mus musculus), Q8VD66 | purified mABHD4, FP-Rh probe fluorescence polarization | inhibition, % at 8.92 µM | 0.54% of 370,000 active;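 active = inhibition exceeding the mean over every tested compound plus 3 SD, cut at about 30% in these data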;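 also: 0% = plate median of compound wells and 100% = S159A mutant with DMSO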
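system = mouse ABHD4 enzyme, wild type | medium = HEPES pH 7.0, NaCl, Pluronic buffer | also added = FP-Rh probe | incubation = Enzyme–compound pre-incubation 45 min, then probe 60 min, both 25 °C | technique = fluorescence polarization, excitation 525 nm, emission 598 nm, BODIPY TMR filters | controls = S159A mutant high control, sample median low control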
TCR CD3 inh – inhibitors of human TCR-CD3 interaction, primary screen, biochemical, fluorescence, TAMRA-labeled TCR probe; T-cell receptor (TCR); inhibition, % at 9.4 µM; 0.37% of 360,000 active; in the data active = inhibition above about 19%;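 also: recombinant mutant TCR 2C K166C tagged with TAMRA read by polarization; 0% = receptor in buffer alone and 100% = receptor with positive control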
PRMT1 FP inh – PRMT1 methyltransferase inhibitors, primary screen, biochemical, fluorescence polarization | Protein arginine N-methyltransferase 1 (Homo sapiens), Q99873 | recombinant PRMT1, activity-based probe fluorescence polarization | inhibition, % at 2.79 µM | 1.3% of 370,000 active | AID 652257, 2013;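 active = inhibition above about 21% made by adding two undisclosed values, limit read from the data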
HTRA1 inh – HTRA1 serine protease inhibitors, primary screen, biochemical, fluorescence polarization, HTS. 0.5% of 340,000 active. Q92743. recombinant HTRA1, FP-rhodamine activity-based probe. AID 504803, 2011. inhibition, % at 5.96 µM; in the data active = inhibition above about 36%;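 also: 0% = enzyme with DMSO and 100% = wells lacking enzyme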
SIAE primary – human SIAE inhibitors, primary screen, biochemical, fluorescence polarization, FP-Rh probe, 1536-well HTS | Sialate O-acetylesterase (Homo sapiens), Q9HAT2 | SIAE FP-Rh probe binding | 0.69% of 370,000 active | inhibition, % at 9.66 µM;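 active = inhibition above a cutoff: mean of compounds within the control limits plus 3 SD of those, cut at about 17% in these data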;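 also: 0% = plate median of compound wells and 100% = probe without SIAE protein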
Target sequence (Q9HAT2 whole entry, looked up): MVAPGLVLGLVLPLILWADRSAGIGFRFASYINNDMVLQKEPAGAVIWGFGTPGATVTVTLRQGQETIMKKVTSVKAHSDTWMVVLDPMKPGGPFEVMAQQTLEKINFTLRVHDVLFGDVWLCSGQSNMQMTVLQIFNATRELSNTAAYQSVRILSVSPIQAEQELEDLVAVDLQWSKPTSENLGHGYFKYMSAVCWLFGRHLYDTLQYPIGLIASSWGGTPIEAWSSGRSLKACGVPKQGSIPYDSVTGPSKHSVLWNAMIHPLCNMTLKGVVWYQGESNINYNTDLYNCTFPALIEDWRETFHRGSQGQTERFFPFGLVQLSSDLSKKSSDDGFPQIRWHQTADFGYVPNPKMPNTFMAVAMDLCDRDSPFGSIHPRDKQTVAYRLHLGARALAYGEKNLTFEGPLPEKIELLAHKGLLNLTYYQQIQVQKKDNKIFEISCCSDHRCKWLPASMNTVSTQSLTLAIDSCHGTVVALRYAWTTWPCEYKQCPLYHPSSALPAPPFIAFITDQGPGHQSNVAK
PRMT1 confirm – PRMT1 methyltransferase inhibitors, confirmation, biochemical, fluorescence polarization, triplicate; AID 687036, 2013; shares compounds with PRMT1 FP inh; inhibition, % at 2.79 µM; recombinant His-PRMT1, activity-based probe fluorescence polarization; 42% of 3,300 active;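 active = mean inhibition across replicates above the hit cutoff derived for the earlier primary screen, cut at about 22% in these data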
Numbers without * were called inactive; x = no result given. This is a sample that favours compounds with a hit; in the whole collection about 2.7% have one here.

SMILES	ABHD4 inh	TCR CD3 inh	PRMT1 FP inh	HTRA1 inh	SIAE primary	PRMT1 confirm
CCOc1ccc(C(=S)N2CCN(C)CC2)cc1	8.5	0.8	28.2*	6.0	-1.0	33.1*
Cc1ccc(S(=O)(=O)Nc2c(C)n(C)n(-c3ccccc3)c2=O)cc1C(=O)OC(C)C(=O)c1ccccc1 (stereo not given)	-8.2	0.3	4.8	-5.9	6.9	x
Cc1ccc(S(=O)(=O)SC/C=C/CSS(=O)(=O)c2ccc(C)cc2)cc1	4.6	5.1	87.4*	1.0	5.2	90.6*
CC1CCC2C(=O)N(c3ccc(S(=O)(=O)c4ccccc4)cc3)C(=O)C2C1 (stereo not given)	-6.2	2.1	44.9*	6.1	-8.5	4.6
O=C(CNC(=O)c1ccccc1)Oc1cccc(Cl)c1	-1.0	4.9	-0.8	x	-10.2	x
Cc1ccc(/C=C2\CCCC3=C2NC(=S)NC3c2ccc(C)cc2)cc1 (stereo not given)	15.7	-3.0	45.2*	-12.1	3.2	35.3*
COC(=O)c1sc(NC(=S)NNC(=O)c2c(Br)c(C)nn2C)c(C(=O)OC)c1C	8.4	-3.7	10.6	2.0	-8.4	x
NC(=O)CSCc1nc2ccccc2s1	6.4	5.2	27.2*	-7.7	1.8	20.5
COc1ccc(C(=O)N/C(=C/c2cccs2)C(=O)N2CCN(C)CC2)cc1	3.1	-3.3	9.9	0.1	0.6	x
O=C(CSc1nnc(-c2ccccc2)o1)NC1CCCC1	1.6	-4.2	2.4	-7.2	-2.3	x
CN1C(=O)N(CC(=O)Nc2sccc2C(N)=O)C(=O)C12CCCCC2	0.1	2.0	-0.6	-12.8	1.8	x
COc1ccc(CC(=O)n2[nH]c(=O)ccc2=O)cc1OC	0.4	10.5	74.8*	x	0.5	96.0*
CCOC(=O)c1c(NC(=S)Nc2ccccc2)sc2c1CCN(CC)C2	-20.8	-15.3	27.5*	-6.6	-6.9	11.4
CCN(CC)c1ccc2cc(-c3nc(-c4ccc(OC)cc4)cs3)c(=O)oc2c1	2.5	-1.4	44.9*	x	-6.2	77.7*
COc1ccc(N2C(=O)CC(N3CCC(O)(c4cccc(C(F)(F)F)c4)CC3)C2=O)cc1 (stereo not given)	-9.6	-6.0	61.0*	2.1	-2.0	-3.1
Nc1ccn([C@@H]2O[C@H](C(=O)NCCc3ccc(F)cc3)[C@@H](O)[C@H]2O)c(=O)n1	5.9	-4.1	-0.2	x	8.8	x
COc1cccc2c(SCC(=O)N/N=C/c3ccccc3)cc(C)nc12	-5.4	2.1	46.8*	-6.1	-2.6	-2.8
COc1ccc(CCNC2CC(=O)N(CCc3ccc(OC)c(OC)c3)C2=O)cc1OC (stereo not given)	10.7	-0.4	54.3*	-3.4	-3.3	1.1
CCC(C)N(C(=O)CSc1nnc(-c2cccnc2)n1C1CCCCC1)C(C)CC (stereo not given)	4.4	x	2.2	x	0.7	x
O=C(Nc1ccc([N+](=O)[O-])cc1Cl)c1cc(Cl)ccc1O	6.2	6.8	-5.0	6.4	-1.0	x
CN(CCCN1CCOCC1)C(=O)c1cc(COc2ccc(F)cc2F)on1	3.8	8.7	29.1*	2.5	0.9	1.8
CN1C(=O)CC(N2CCC(C(N)=O)(N3CCCCC3)CC2)C1=O (stereo not given)	-3.8	-1.1	4.3	-9.3	-1.5	x
COc1ccc(S(=O)(=O)N2CCCOC2CNC(=O)C(=O)NCc2ccccn2)cc1 (stereo not given)	1.0	-2.5	-4.7	-0.9	1.0	x
CN(CC(=O)Nc1ccc(F)cc1)C(=O)c1cc(-c2cccs2)nn1-c1ccccc1	4.0	-6.0	2.0	-18.4	-11.4	x
Cc1cccc(N2C(=O)CC(Sc3nc(C)c4c(n3)CCCC4)C2=O)c1 (stereo not given)	3.8	3.8	2.9	-7.2	-5.3	x
CC(C)CNc1cccc2c1S(=O)(=O)N(Cc1cccc(F)c1)[C@@H](C)[C@H](c1ccccc1)O2	1.8	-0.8	-2.2	x	2.6	x
O=C(O)/C=C/C(=O)Nc1ccc(OC(F)(F)F)cc1Br	6.9	0.4	49.7*	0.7	-5.5	5.2
Cc1cc(/C=N/NC(=O)c2ccncc2)c(C)n1-c1ccccc1	2.9	8.1	-2.0	11.0	1.3	x
